Our source for the RL and RH values is ChEMBL document CHEMBL1130216, “Design, synthesis, and dopamine receptor modulating activity of diketopiperazine peptidomimetics of L-prolyl-L-leucylglycinamide” (J Med Chem, 1997).

The target in test [1] is D(2) dopamine receptor (Bos taurus) (UniProt P20288). The test can be described thus: Percentage of receptor in the low affinity form for the compound in absence of Gpp(NH)p (Pre treated with 1 uM) to Dopamine receptor D2.
Test [2] has the same target. The test can be described thus: Percentage of receptor in the low affinity form for the compound to Dopamine receptor D2 in presence of Gpp(NH)p (pre treated with 1 uM).
The target is the same in test [3]. Briefly: Percentage of receptor in the high affinity form for the compound to Dopamine receptor D2 in presence of Gpp(NH)p (pre treated with 1 uM). The test is classed as functional.
Test [4] shares this target. The test can be described thus: Percentage of receptor in the low affinity form for the compound to Dopamine receptor D2 in absence of Gpp(NH)p. The test is classed as functional. A digest of the protocol:
(§1)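 Bovine striatal membranes (150-200 µg protein) were incubated with 0.2 nM [3H]spiroperidol and varying N-propylnorapomorphine, with or without 100 µM Gpp(NH)p and 100 nM peptidomimetic, plus 50 nM ketanserin, for 1 h at 22 °C, then GF/B filtered. Nonspecific binding was set with 1.0 µM (+)-butaclamol. A two-site fit gave high/low-affinity fractions; Ki values came via Cheng-Prusoff. Mean ± SEM of 3-4 experiments.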

Test [5] has the same target. The test can be described thus: Percentage of receptor in the high affinity form for the compound to Dopamine receptor D2 in presence of Gpp(NH)p. The format is functional. In a few lines: as §1
The target is the same in test [6]. The test can be described thus: Percentage of receptor in the low affinity form for the compound to Dopamine receptor D2 in presence of Gpp(NH)p. The test is classed as functional. A digest of the protocol:
as §1

Test [7] shares this target. Briefly: Percentage of receptor in the high affinity form for the compound to Dopamine receptor D2 in absence of Gpp(NH)p. The format is functional. In a few lines: as §1
Test [8] has the same target. The test can be described thus: Percentage of receptor in the high affinity form for the compound in absence of Gpp(NH)p (Pre treated with 1 uM) to Dopamine receptor D2.

Molecules are shown by their SMILES. Where a SMILES comes first, the peptide text is derived from it.

Chain of D(2) dopamine receptor (Bos taurus) (P20288 whole entry): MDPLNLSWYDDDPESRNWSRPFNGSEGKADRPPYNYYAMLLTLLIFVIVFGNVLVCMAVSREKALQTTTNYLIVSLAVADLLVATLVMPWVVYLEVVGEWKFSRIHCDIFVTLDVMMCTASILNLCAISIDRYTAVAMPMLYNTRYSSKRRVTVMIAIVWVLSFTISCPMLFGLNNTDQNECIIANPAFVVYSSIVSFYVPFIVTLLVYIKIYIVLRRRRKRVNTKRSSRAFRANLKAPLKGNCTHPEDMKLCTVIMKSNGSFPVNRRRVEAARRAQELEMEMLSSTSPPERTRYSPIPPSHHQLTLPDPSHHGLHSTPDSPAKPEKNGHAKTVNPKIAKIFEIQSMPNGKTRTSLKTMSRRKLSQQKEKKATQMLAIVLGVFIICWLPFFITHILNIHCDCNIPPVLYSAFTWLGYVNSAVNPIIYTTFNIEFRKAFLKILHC

For `CC(C)C[C@H](NC(=O)[C@@H]1CCCN1)C(=O)NCC(N)=O` (H-Pro-Leu-Gly-NH2), the RL in test [1] turned out to be 41%; in test [2], 72%; in test [4], 51%; in test [6] it was 82%. In addition, the RH is 32% in test [3], 19% in test [5], 49% in test [7] and 61% in test [8].

`NC(=O)[C@H]1CS[C@@H]2C[C@@H](N3CC(=O)N4CCC[C@H]4C3=O)C(=O)N12`: the RL in test [4] came to 51%; in test [6], 81.5%. The RH in test [5] was found to be 18.5%; in test [7], 49%.

`NC(=O)CN1CC[C@@H](N2CC(=O)N3CCC[C@H]3C2=O)C1=O`: the RL in test [4] worked out at 55%; in test [6], 78%. In addition, the RH amounted to 22% in test [5] and 46% in test [7].

Consider `CC(C)C[C@@H](C(=O)NCC(N)=O)N1CC(=O)N2CCC[C@H]2C1=O`, for which the RL was found to be 43.8% in test [4] and 81.2% in test [6]. Further, the RH was determined as 18.8% in test [5] and 56.2% in test [7].
